Experimental data reported in ChEMBL document CHEMBL1129445 (J Med Chem, 1996).

Legend:
[1] = molecular target: T1, Inosine-5'-monophosphate dehydrogenase 2 (Homo sapiens, UniProt P12268); assay: Inhibition of human recombinant type II Inosine Monophosphate Dehydrogenase. at pH 8.0
How it was run: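 Recombinant human type II IMPDH (12.5-25 pmol) in 0.1 M Tris-HCl pH 8.0, 0.1 M KCl, 3 mM EDTA, 100 μg/mL BSA. […] IC50 fitted with a Hill equation, fractional activity = V0/[(I/IC50)^n + 1].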

Homo sapiens [2] = species on record: Homo sapiens; assay: Inhibition of human Lymphocyte proliferation. The IC50 values were determined by interpolation using cubic spline determination.; assay type: functional
How it was run: (§1)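 Human PBMC are isolated on Ficoll from heparinized blood and plated at 2 × 10^5 cells/well in RPMI-1640 with 5% FCS. Cells are stimulated with PHA (10 μg/mL final) and given compound at time 0, at 4-6 concentrations between 0.001 and 20 μM (tested to 10 μM). Cultures run in quadruplicate for 72 h at 37 °C, 7% CO2, with [3H]thymidine (0.5 μCi/well) for the last 6 h. IC50 by cubic-spline interpolation of the means.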

[3] = molecular target: T1, Inosine-5'-monophosphate dehydrogenase 2; assay: Inhibition of human recombinant inosine monophosphate dehydrogenase type II.
How it was run: (§2)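 Reactions are run either at pH 7.4 (0.1 M K phosphate, 0.5 M KCl, 3 mM EDTA, 10 μg/mL BSA) or at pH 8.0 (0.1 M Tris-HCl, 0.1 M KCl, 3 mM EDTA, 100 μg/mL BSA). DMSO ≤10%, compounds tested up to 100 μM. IC50 from fit of fractional activity = V0/[(I/IC50)^n + 1].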

Homo sapiens [4] = species on record: Homo sapiens; assay: Compound was tested for inhibition of human Lymphocyte proliferation. The IC50 values were determined by interpolation using the cubic spline determination at 10 uM; assay type: functional; how it was run: as §1
[5] = molecular target: T1, Inosine-5'-monophosphate dehydrogenase 2; assay: Inhibition of human recombinant type II Inosine Monophosphate Dehydrogenase at 100 uM; how it was run: as §2
Mus musculus [6] = species on record: Mus musculus; assay: Compound was tested for its % Inhibition of Murine PFC response in Mice; assay type: functional
Homo sapiens [7] = species on record: Homo sapiens; assay: Inhibition of human Lymphocyte proliferation. The IC50 values were determined by interpolation using the cubic spline determination at 10 uM; assay type: functional; how it was run: as §1
Mus musculus [8] = assay: Tested for the inhibition of murine PFC response at 100 mg/kg dose; assay type: functional
Mus musculus [9] = assay: Tested for the inhibition of murine PFC response at 50 mg/kg dose; assay type: functional
Mus musculus [10] = assay: Tested for the inhibition of murine PFC response at 12.5 mg/kg dose; assay type: functional
Mus musculus [11] = assay: Tested for the inhibition of murine PFC response at 25 mg/kg dose; assay type: functional

| Compound | IC50 (Homo sapiens [2]) | IC50 [3] | further results |
| --- | --- | --- | --- |
| COc1c(C)c2c(c(O)c1C/C=C(\C)CCC(=O)O)C(=O)OC2C (stereo not drawn) | 0.6 µM | – | IC50 [1]: 0.42 µM |
| C/C(=C\Cc1c(O)c2c(c(C)c1C1CC1)COC2=O)CCC(=O)O | 0.34 µM | 0.0507 µM | – |
| COc1c(C)c(C)c(F)c(O)c1C/C=C(\C)CCC(=O)O | 4.1 µM | 1.08 µM | – |
| COc1c(C)c(C)c(/C=N/O)c(O)c1C/C=C(\C)CCC(=O)O | – | – | IC50 (Homo sapiens [4]): > 10 µM; IC50 [5]: 11.9 µM |
| COc1c(C/C=C(\C)CCC(=O)O)c(O)c2c(c1OC)COC2=O | 0.13 µM | – | IC50 [1]: 0.126 µM; Inhibition (Mus musculus [6]): 49% |
| C/C(=C\Cc1c(C)c(C)c(C)c([N+](=O)[O-])c1O)CCC(=O)O | 3.2 µM | 0.289 µM | – |
| COc1c(C)c(C)c(O)c(Cl)c1C/C=C(\C)CCC(=O)O | – | – | IC50 (Homo sapiens [7]): > 10 µM; IC50 [5]: 2.88 µM |
| COc1cc(C/C=C(\C)CCC(=O)O)c(OC)c(C)c1C | – | 50 µM | – |
| C/C(=C\Cc1c(O)c(C)c2c(c1O)C(=O)OC2)CCC(=O)O | > 10 µM | 0.0877 µM | – |
| COc1c(C)c(C)c(F)c(F)c1C/C=C(\C)CCC(=O)O | – | – | IC50 (Homo sapiens [7]): > 10 µM; IC50 [5]: 1.38 µM |
| C/C(=C\Cc1c(N)cc(C)c(C)c1C)CCC(=O)O | – | 90.8 µM | – |
| COc1c(C)c2c(c(O)c1C/C=C(\C)CCC(=O)O)C(=O)CC2 | 0.83 µM | 0.14 µM | – |
| COc1c(C/C=C(\C)CCC(=O)O)c(O)c2c(c1C(N)=O)COC2=O | > 10 µM | – | IC50 [1]: > 100 µM |
| C/C(=C\Cc1c(C)c(C)c(C)c(Br)c1N)CCC(=O)O | – | 0.763 µM | – |
| C/C(=C\Cc1c(C)c(C)c(C)c(Br)c1O)CCC(=O)O | 1.65 µM | 0.62 µM | – |
| COc1cc2c(c(O)c1C/C=C(\C)CCC(=O)O)C(=O)OC2 | – | – | IC50 [1]: 0.515 µM |
| COc1c(C)c(C)c(Br)c(O)c1C/C=C(\C)CCC(=O)O | 0.28 µM | 0.0367 µM | inhibition in vivo at 100 mg/kg (Mus musculus [8]): 5% |
| COc1c(C)c(C)c(Cl)c(N)c1C/C=C(\C)CCC(=O)O | 4.1 µM | 0.489 µM | inhibition in vivo at 100 mg/kg (Mus musculus [8]): 42% |
| C=Cc1c(C)c2c(c(O)c1C/C=C(\C)CCC(=O)O)C(=O)OC2 | 0.093 µM | 0.00851 µM | – |
| C/C(=C\Cc1c(C)c(C)c(C)c(Cl)c1O)CCC(=O)O | 0.36 µM | 0.0693 µM | – |

| Compound | IC50 (Homo sapiens [2]) | IC50 [3] | further results |
| --- | --- | --- | --- |
| COc1c(C)c(C)c(Cl)c(F)c1C/C=C(\C)CCC(=O)O | 7.5 µM | 0.437 µM | inhibition in vivo at 100 mg/kg (Mus musculus [8]): 0% |
| COc1c(C)c(C)c(C#N)c(Cl)c1C/C=C(\C)CCC(=O)O | – | – | IC50 (Homo sapiens [7]): > 10 µM; IC50 [5]: 0.681 µM |
| COc1c(C)c(C)c(C#N)c(N)c1C/C=C(\C)CCC(=O)O | 4.1 µM | 14.8 µM | – |
| C/C(=C\Cc1c(C)c(C)c2c(c1O)C(=O)OC2)CCC(=O)O | 0.25 µM | – | IC50 [1]: 0.0186 µM; inhibition in vivo at 50 mg/kg (Mus musculus [9]): 45% |
| COc1c(C)c2c(c(O)c1C/C=C(\C)CCC(=O)O)C(=O)SC2 | 1.7 µM | 0.121 µM | – |
| COc1c(C/C=C(\C)CCC(=O)O)cc(SC)c(C)c1C | – | – | IC50 (Homo sapiens [7]): > 10 µM; IC50 [5]: 52.3 µM |
| COc1c(C)c(C)c(I)c(O)c1C/C=C(\C)CCC(=O)O | 4.9 µM | 0.592 µM | – |
| COc1c(C)c(C)c([N+](=O)[O-])c(N)c1C/C=C(\C)CCC(=O)O | 2.8 µM | 0.465 µM | – |
| COc1c(C)c(C)c(Cl)c(Cl)c1C/C=C(\C)CCC(=O)O | – | – | IC50 (Homo sapiens [7]): > 10 µM; IC50 [5]: 0.557 µM |
| COc1c(C)c2c(c(O)c1C/C=C(\C)CCC(=O)O)C(=O)OCC2 | 8.6 µM | – | IC50 [1]: 0.644 µM |
| COc1c(C)c(C)c(OC)c(C/C=C(\C)CCC(=O)O)c1O | – | 11.9 µM | – |
| COc1c(C/C=C(\C)CCC(=O)O)cc(O)c(C)c1C | – | – | IC50 [5]: > 100 µM |
| COc1c(C)c(C)c(F)c(Cl)c1C/C=C(\C)CCC(=O)O | – | – | IC50 (Homo sapiens [7]): > 10 µM; IC50 [5]: 11.8 µM |
| COc1c(C)c(C)c([N+](=O)[O-])c(O)c1C/C=C(\C)CCC(=O)O | – | 0.184 µM | – |
| COc1c(C/C=C(\C)CCC(=O)O)cc(Br)c(C)c1C | – | – | IC50 (Homo sapiens [7]): > 10 µM; IC50 [5]: 0.795 µM |
| CCc1c2c(c(O)c(C/C=C(\C)CCC(=O)O)c1OC)C(=O)OC2 | 3 µM | – | IC50 [1]: 0.41 µM |
| COc1c(C)c(C)c(Br)c(Cl)c1C/C=C(\C)CCC(=O)O | – | – | IC50 (Homo sapiens [7]): > 10 µM; IC50 [5]: 1.04 µM |
| COc1c(C)c(C)c(C#N)c(O)c1C/C=C(\C)CCC(=O)O | 1.7 µM | 0.534 µM | – |
| COc1c(C/C=C(\C)CCC(=O)O)cc(C#N)c(C)c1C | – | 1.6 µM | – |
| C/C(=C\Cc1cc(C)c2c(c1O)C(=O)OC2)CCC(=O)O | – | – | IC50 [1]: 6.96 µM |

| Compound | IC50 (Homo sapiens [2]) | IC50 [3] | further results |
| --- | --- | --- | --- |
| COc1c(C)c(C)c([N+](=O)[O-])c(Cl)c1C/C=C(\C)CCC(=O)O | – | – | IC50 (Homo sapiens [7]): > 10 µM; IC50 [5]: 1.8 µM |
| COc1c(C)c(C)c(C)c(O)c1C/C=C(\C)CCC(=O)O | 3.7 µM | 0.959 µM | – |
| COc1c(C)c(C)cc(Cl)c1C/C=C(\C)CCC(=O)O | – | – | IC50 (Homo sapiens [7]): > 10 µM; IC50 [5]: 18.8 µM |
| COc1c(C)c(C)c(Cl)c(C)c1C/C=C(\C)CCC(=O)O | – | – | IC50 (Homo sapiens [7]): > 10 µM; IC50 [5]: 1.7 µM |
| COc1c(C/C=C(\C)CCC(=O)O)cc(Cl)c(C)c1C | 6.7 µM | 0.537 µM | – |
| COc1c(C/C=C(\C)CCC(=O)O)cc(S(C)=O)c(C)c1C (stereo not drawn) | – | – | IC50 (Homo sapiens [7]): > 10 µM; IC50 [5]: > 100 µM |
| COc1c(Br)c2c(c(O)c1C/C=C(\C)CCC(=O)O)C(=O)OC2 | 4 µM | – | IC50 [1]: 0.975 µM |
| COc1c(C/C=C(\C)CCC(=O)O)cc(N)c(C)c1C | – | 17 µM | – |
| COc1c(C)c(C)c(C=O)c(O)c1C/C=C(\C)CCC(=O)O | 10 µM | 1.12 µM | – |
| COc1c(C)c(C)c(Br)c(N)c1C/C=C(\C)CCC(=O)O | 4.1 µM | 0.462 µM | inhibition in vivo at 100 mg/kg (Mus musculus [8]): 30% |
| C/C(=C\Cc1c(O)c2c(c(C)c1C(N)=O)COC2=O)CCC(=O)O | > 10 µM | 0.231 µM | – |
| COc1c(C#N)c2c(c(O)c1C/C=C(\C)CCC(=O)O)C(=O)OC2 | > 10 µM | – | IC50 [1]: > 100 µM |
| COc1c(C/C=C(\C)CCC(=O)O)cc([N+](=O)[O-])c(C)c1C | 9.5 µM | 1.22 µM | – |
| C/C(=C\Cc1c(O)c2c(c(C)c1C#N)COC2=O)CCC(=O)O | > 10 µM | 15.5 µM | – |
| CO/N=C/c1c(C)c(C)c(OC)c(C/C=C(\C)CCC(=O)O)c1O | – | – | IC50 (Homo sapiens [4]): > 10 µM; IC50 [5]: 52.8 µM |
| COc1c(C)c(C)c(Cl)c(O)c1C/C=C(\C)CCC(=O)O | 0.2 µM | 0.0335 µM | inhibition in vivo at 12.5 mg/kg (Mus musculus [10]): 0%; inhibition in vivo at 25 mg/kg (Mus musculus [11]): 0%; inhibition in vivo at 100 mg/kg (Mus musculus [8]): 83% |
| COc1c(C)c(C)cc(O)c1C/C=C(\C)CCC(=O)O | – | 51.8 µM | – |
| CCOc1c(C)c2c(c(O)c1C/C=C(\C)CCC(=O)O)C(=O)OC2 | 0.43 µM | – | IC50 [1]: 0.0898 µM |
| C/C(=C\Cc1c(O)c2c(c(C)c1-c1ccccc1)COC2=O)CCC(=O)O | 2.8 µM | 0.13 µM | – |
| COc1c(C)c2c(c(O)c1C/C=C(\C)CCC(=O)O)C(=O)NC2 | 1.5 µM | – | IC50 [1]: 0.244 µM |
